For data set [1], the target named is T1, Cytochrome P450 3A4 (Homo sapiens, UniProt P08684). The experiment in a line: Concentration required to inhibit cytochrome P450 isozyme CYP3A4-BzRes in vitro by 50%. In kind it is ADME.
The target in a further data set is T2, Cytochrome P450 1A2 (Homo sapiens, UniProt P05177).
T2 sequence (P05177 whole entry): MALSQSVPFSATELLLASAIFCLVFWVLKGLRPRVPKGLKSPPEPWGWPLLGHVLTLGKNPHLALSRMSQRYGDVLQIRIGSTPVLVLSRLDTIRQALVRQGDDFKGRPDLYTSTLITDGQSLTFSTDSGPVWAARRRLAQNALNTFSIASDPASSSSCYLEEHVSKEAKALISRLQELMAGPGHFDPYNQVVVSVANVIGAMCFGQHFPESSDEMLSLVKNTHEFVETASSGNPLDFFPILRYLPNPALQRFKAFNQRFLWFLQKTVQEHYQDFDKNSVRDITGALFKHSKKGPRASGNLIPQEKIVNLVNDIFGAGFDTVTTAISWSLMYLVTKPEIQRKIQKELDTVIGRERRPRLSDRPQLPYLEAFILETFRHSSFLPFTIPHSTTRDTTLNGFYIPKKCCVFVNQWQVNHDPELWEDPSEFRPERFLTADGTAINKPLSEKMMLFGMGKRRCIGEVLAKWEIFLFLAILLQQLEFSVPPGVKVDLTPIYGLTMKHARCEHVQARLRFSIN
The experiment in a line: Concentration required to inhibit Cytochrome P450 1A2 in vitro by 50%. In kind it is ADME.

The next data set has as its target Cytochrome P450 2C9 (Homo sapiens, UniProt P11712). The experiment in a line: Concentration required to inhibit Cytochrome P450 2C9 in vitro by 50%.
The target of another data set is Cytochrome P450 2C19 (Homo sapiens, UniProt P33261). In words: Concentration required to inhibit cytochrome P450 isozyme CYP2C19 in vitro by 50%. In kind it is ADME.
Data set [2] addresses T1, Cytochrome P450 3A4. The experiment in a line: Concentration required to inhibit cytochrome P450 isozyme CYP3A4-BFC in vitro by 50%. It counts as ADME.
Data set [3] can be described thus: In vitro inhibitory concentration against Geo (colon) cell line with ATP concentration at 1/2Km. It counts as functional, Homo sapiens.
Another data set deals with MCF7. In words: In vitro inhibitory concentration against MCF-7(breast) cell line with ATP concentration at 1/2Km. It counts as functional, cell-based. The conditions noted are these: Homo sapiens.
For another data set, the system named is COLO 205. In words: In vitro inhibitory concentration against COLO 205 (colon) cell line with ATP concentration at 1/2Km. It counts as functional, cell-based. Particulars: Homo sapiens.
Data set [4] in a line: In vitro inhibitory concentration against MDA PCa-2b (prostate) cell line with ATP concentration at 1/2Km. In kind it is functional, Homo sapiens.
For another data set, the system named is RD. In words: In vitro inhibitory concentration against RD1 (rhabdomyosarcoma) cell line with ATP concentration at 1/2Km. In kind it is functional, cell-based. The conditions noted are these: Homo sapiens.
The nature of data set [5]: Bioavailability in monkey at 5 mg/kg oral dose. In kind it is ADME, organism-based. The conditions noted are these: cercopithecidae, in vivo.
Data set [6] is described as follows: Bioavailability in rat administered perorally at 50 mg/kg. It counts as ADME, organism-based. The conditions noted are these: in vivo, po.
Data set [7] is described as follows: Bioavailability in mouse administered perorally at 20 mg/kg. It counts as ADME, organism-based. Particulars: in vivo, po.
In data set [8] the target is Dual specificity mitogen-activated protein kinase kinase 1 (Homo sapiens, UniProt Q02750). The experiment in a line: In vitro inhibitory concentration against MEK with ATP concentration at 1/2Km. In a few lines:
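Cell-free kinase inhibition assay. ATP was set at ½ Km, determined separately for each kinase, and the IC50 was derived under that condition.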

Data set [9] in a line: Bioavailability in dog at 5 mg/kg oral dose. It counts as ADME, organism-based, Canis lupus familiaris. The conditions noted are these: in vivo.
Data set [10] can be described thus: Total clearance in monkey at 2 mg/kg intravenous dose. It counts as ADME, organism-based. Also on record: dose 2 mg/kg, route intravenous. The conditions noted are these: cercopithecidae, in vivo, read-out: CLtot.
A short description of data set [11]: Total clearance in rat when administered intravenously at 4 mg/kg. It counts as ADME, organism-based. Also on record: dose 4 mg/kg, route intravenous. The conditions noted are these: in vivo, iv, read-out: CLtot.
Data set [12] can be described thus: Total clearance in dog when administered intravenously at 2 mg/kg. In kind it is ADME, organism-based, Canis lupus familiaris. Also on record: dose 2 mg/kg, route intravenous. Particulars: in vivo, iv, read-out: CLtot.
Data set [13] is described as follows: Total clearance in mouse when administered intravenously at 4 mg/kg. It counts as ADME, organism-based. Also on record: dose 4 mg/kg, route intravenous. The conditions noted are these: in vivo, iv, read-out: CLtot.
A short description of data set [14]: Steady-state volume of distribution in rat when administered intravenously at 4 mg/kg. It counts as ADME, organism-based. Also on record: dose 4 mg/kg, route intravenous. The conditions noted are these: in vivo, iv, read-out: Vss.
The nature of data set [15]: Steady-state volume of distribution in mouse when administered intravenously at 4 mg/kg. Particulars: in vivo, iv, read-out: Vss. Also on record: dose 4 mg/kg, route intravenous. In kind it is ADME, organism-based.
Data set [16] is described as follows: Steady-state volume of distribution in monkey when administered intravenously at 2 mg/kg. In kind it is ADME, organism-based. Also on record: dose 2 mg/kg, route intravenous. The conditions noted are these: cercopithecidae, in vivo, iv, read-out: Vss.
Data set [17] can be described thus: Steady-state volume of distribution in dog when administered intravenously at 2 mg/kg. Also on record: dose 2 mg/kg, route intravenous. Particulars: in vivo, iv, read-out: Vss. It counts as ADME, organism-based, Canis lupus familiaris.
Data set [18] can be described thus: Maximum concentration in dog administered orally at 5 mg/kg. It counts as ADME, organism-based, Canis lupus familiaris. Also on record: dose 5 mg/kg, route oral. Particulars: in vivo, po.
Data set [19] in a line: Maximum concentration in rat administered orally at 50 mg/kg. In kind it is ADME, organism-based. Also on record: dose 50 mg/kg, route oral. The conditions noted are these: in vivo, po.
Data set [20] is described as follows: Maximum concentration in monkey administered orally at 5 mg/kg. Also on record: dose 5 mg/kg, route oral. The conditions noted are these: cercopithecidae, in vivo, po. It counts as ADME, organism-based.
Data set [21] is described as follows: Maximum concentration in mouse administered orally at 20 mg/kg. In kind it is ADME, organism-based. Also on record: dose 20 mg/kg, route oral. The conditions noted are these: in vivo, po.

Molecules are shown by their SMILES.

T1 sequence (P08684 whole entry): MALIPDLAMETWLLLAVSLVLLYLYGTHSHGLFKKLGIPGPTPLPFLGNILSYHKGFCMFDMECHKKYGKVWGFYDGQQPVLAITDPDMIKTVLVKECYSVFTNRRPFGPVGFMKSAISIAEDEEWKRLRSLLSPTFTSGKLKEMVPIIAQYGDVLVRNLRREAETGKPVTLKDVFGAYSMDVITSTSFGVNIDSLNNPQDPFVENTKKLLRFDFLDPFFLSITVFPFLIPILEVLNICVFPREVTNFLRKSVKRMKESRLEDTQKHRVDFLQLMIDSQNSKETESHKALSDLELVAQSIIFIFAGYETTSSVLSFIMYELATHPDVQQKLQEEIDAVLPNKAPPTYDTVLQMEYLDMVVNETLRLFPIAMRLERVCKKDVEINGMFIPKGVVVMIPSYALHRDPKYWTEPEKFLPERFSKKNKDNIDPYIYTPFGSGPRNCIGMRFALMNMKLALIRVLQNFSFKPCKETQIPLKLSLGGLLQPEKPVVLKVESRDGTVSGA
Chain of Cytochrome P450 2C19 (P33261 whole entry): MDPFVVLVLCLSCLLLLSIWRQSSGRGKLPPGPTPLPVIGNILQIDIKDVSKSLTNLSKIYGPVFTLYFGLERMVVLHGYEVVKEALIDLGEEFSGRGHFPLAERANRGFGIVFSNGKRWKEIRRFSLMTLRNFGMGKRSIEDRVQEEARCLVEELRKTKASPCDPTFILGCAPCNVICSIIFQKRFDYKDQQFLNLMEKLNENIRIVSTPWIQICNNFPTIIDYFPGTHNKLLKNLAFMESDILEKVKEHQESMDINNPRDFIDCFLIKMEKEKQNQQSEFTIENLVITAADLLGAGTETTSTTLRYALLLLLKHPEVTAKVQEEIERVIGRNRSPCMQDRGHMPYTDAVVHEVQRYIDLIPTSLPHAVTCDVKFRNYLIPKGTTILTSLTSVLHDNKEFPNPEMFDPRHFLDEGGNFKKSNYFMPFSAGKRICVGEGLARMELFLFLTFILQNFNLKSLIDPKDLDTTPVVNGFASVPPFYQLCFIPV
Chain of Dual specificity mitogen-activated protein kinase kinase 1 (Q02750 whole entry): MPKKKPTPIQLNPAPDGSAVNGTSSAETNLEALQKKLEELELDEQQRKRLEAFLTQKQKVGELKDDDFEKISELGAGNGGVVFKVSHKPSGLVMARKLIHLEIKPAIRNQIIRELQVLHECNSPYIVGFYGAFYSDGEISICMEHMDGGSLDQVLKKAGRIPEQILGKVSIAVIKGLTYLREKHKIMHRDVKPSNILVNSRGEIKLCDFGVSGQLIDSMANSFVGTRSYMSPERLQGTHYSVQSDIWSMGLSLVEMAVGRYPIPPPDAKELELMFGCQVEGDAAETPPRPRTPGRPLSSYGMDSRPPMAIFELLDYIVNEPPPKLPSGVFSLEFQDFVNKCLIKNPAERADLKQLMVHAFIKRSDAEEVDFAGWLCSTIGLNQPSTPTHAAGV
Chain of Cytochrome P450 2C9 (P11712 whole entry): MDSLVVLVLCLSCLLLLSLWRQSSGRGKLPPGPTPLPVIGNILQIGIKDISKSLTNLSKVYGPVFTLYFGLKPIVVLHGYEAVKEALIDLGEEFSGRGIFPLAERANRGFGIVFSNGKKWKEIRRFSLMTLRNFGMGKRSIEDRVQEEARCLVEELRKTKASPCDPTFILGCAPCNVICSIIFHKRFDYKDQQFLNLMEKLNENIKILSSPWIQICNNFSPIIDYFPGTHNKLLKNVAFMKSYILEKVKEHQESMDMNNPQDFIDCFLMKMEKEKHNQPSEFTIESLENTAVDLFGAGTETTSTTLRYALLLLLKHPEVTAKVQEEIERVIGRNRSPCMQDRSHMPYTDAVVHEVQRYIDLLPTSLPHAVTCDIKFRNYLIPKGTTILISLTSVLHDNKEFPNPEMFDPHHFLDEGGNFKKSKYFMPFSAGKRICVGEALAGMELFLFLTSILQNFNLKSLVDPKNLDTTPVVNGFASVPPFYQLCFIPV

As usually defined, the IC50 is the concentration that gives 50% inhibition. Turning to `Cc1cc(-n2ccnc2)cc2[nH]c(-c3c(NCC(O)c4cccc(Cl)c4)cc[nH]c3=O)nc12` (configuration not stated), the concentration for half-maximal inhibition (IC50) on Cytochrome P450 3A4 [1] is less than 18 nM; at Cytochrome P450 1A2 it was less than 18 nM; against Cytochrome P450 2C9 it was less than 18 nM; on Cytochrome P450 2C19, 26 nM; on Cytochrome P450 3A4 [2] it was less than 18 nM.

As usually defined, the bioavailability is dose-corrected exposure relative to a reference, in per cent. In general, Cmax refers to the highest concentration seen after dosing. In the case of `Cc1cc(N2CCOCC2)cc2[nH]c(-c3c(NC[C@@H](O)c4cccc(Cl)c4)cc[nH]c3=O)nc12`, the IC50 in data set [3] amounted to 320 nM; in the data set with MCF7, 460 nM; with COLO 205 it was 212 nM; in data set [4], 194 nM; in the data set on RD it was 202 nM; in data set [8], 182 nM. The bioavailability in data set [5] was 32%; in [6], greater than 100%; in data set [7], 50%; in [9] it was 70%. For the same compound, the clearance in [10] amounted to 16.5 mL/min/kg; in data set [11], 5.8 mL/min/kg; in data set [12], 4.1 mL/min/kg; in data set [13] it was 37.8 mL/min/kg. For the same compound, the Vd in data set [14] turned out to be 0.8 L/kg; in [15] it was 1.9 L/kg; in [16] it was 1.4 L/kg; in [17], 1.3 L/kg. Further, the Cmax in data set [18] was 4.1 µM; in [19], 69 µM; in [20] it was 1.3 µM; in data set [21], 3.8 µM.

The values are drawn from ChEMBL document CHEMBL1143653, “Discovery of a (1H-benzoimidazol-2-yl)-1H-pyridin-2-one (BMS-536924) inhibitor of insulin-like growth factor I receptor kinase with in vivo antitumor activity” (J Med Chem, 2005).
